Reference: ChEMBL document CHEMBL4425095, “Novel Cephalosporins Selectively Active on Nonreplicating Mycobacterium tuberculosis” (J Med Chem, 2016)
≈ marks a conversion by molar mass, not a printed value.

Tests used:
Assay type in all cases: functional
[1] = system: Mycobacterium tuberculosis; experiment: Antimycobacterial activity against non-replicating Mycobacterium tuberculosis mc2 6220 harboring panCD/lysA deletion mutant incubated for 3 days measured at OD580 = 0.1 by two-fold serial dilution method
Method in brief: (§1)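 M. tuberculosis mc26220 washed twice in PBS-tyloxapol and resuspended in Sauton's-based nonreplicating medium (pH 5.0, butyrate 0.05%, BSA, tyloxapol, lysine, pantothenate, 0.5 mM NaNO2). Incubated at 1% O2, 5% CO2 with 2-fold serially diluted compound from DMSO. After 3 days, diluted 5-fold in fresh replicating medium for outgrowth at 20% O2. Reported as MIC90.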

[2] = system: Mycobacterium tuberculosis; experiment: Antimycobacterial activity against replicating Mycobacterium tuberculosis mc2 6220 harboring panCD/lysA deletion mutant by two-fold serial dilution method
Method in brief: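 M. tuberculosis mc26220 in replicating medium supplemented with glycerol (final 0.5%), OADC, casamino acids 0.05%, lysine 240 μg/mL and pantothenate 24 μg/mL. Exposed to 2-fold serially diluted compound from DMSO. OD580 read after 7 days at 20% O2, 5% CO2. Reported as MIC90.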

[3] = system: Mycobacterium tuberculosis; experiment: Antimycobacterial activity against non-replicating Mycobacterium tuberculosis mc2 6220 harboring panCD/lysA deletion mutant incubated for 3 days measured at OD580 = 0.01 by two-fold serial dilution method; method in brief: as §1
[4] = system: Mycobacterium tuberculosis; experiment: Antimycobacterial activity against non-replicating Mycobacterium tuberculosis mc2 6220 harboring panCD/lysA deletion mutant incubated for 7 days measured at OD580 = 0.1 by two-fold serial dilution method; method in brief: as §1
[5] = system: Mycobacterium tuberculosis; experiment: Antimycobacterial activity against non-replicating Mycobacterium tuberculosis mc2 6220 harboring panCD/lysA deletion mutant incubated for 7 days measured at OD580 = 0.01 by two-fold serial dilution method; method in brief: as §1
[6] = system: Mycobacterium tuberculosis; experiment: Antimycobacterial activity against non-replicating Mycobacterium tuberculosis mc2 6220 harboring panCD/lysA deletion mutant incubated for 6 days measured at OD580 = 0.1 by two-fold serial dilution method; method in brief: as §1
[7] = system: Mycobacterium tuberculosis; experiment: Antimycobacterial activity against replicating Mycobacterium tuberculosis mc2 6220 harboring panCD/lysA deletion mutant incubated for 3 days measured at OD580 = 0.01 by two-fold serial dilution method

Compound | MIC90 [1] [µg/mL] | MIC90 [2] [µg/mL] | MIC90 [3] [µg/mL] | MIC90 [4] [µg/mL] | MIC90 [5] [µg/mL] | MIC90 [6] [µg/mL] | MIC90 [7] [µg/mL]
CCCc1noc(C2=C(C)CS[C@@H]3[C@H](NC(=O)Cc4ccc(Cl)cc4)C(=O)N23)n1 | 2.63 (≈ 6.07 µM) | >100 | – | – | – | – | –
CC1=C(c2nc(C)no2)N2C(=O)[C@@H](NC(=O)COc3ccc(C)cc3)[C@H]2SC1 | 7.42 (≈ 18.5 µM) | >100 | – | – | – | – | –
C#CCOC(=O)C1=C(C)CS[C@@H]2[C@H](NC(=O)CCc3ccccc3)C(=O)N12 | 19.97 (≈ 51.9 µM) | >100 | 1.11 (≈ 2.89 µM) | – | – | – | –
COc1ccc(OCC(=O)N[C@@H]2C(=O)N3C(c4nc(C)no4)=C(C)CS[C@H]23)cc1 | 14.57 (≈ 35 µM) | >100 | – | – | – | – | –
CCCc1noc(C2=C(C)CS[C@@H]3[C@H](NC(=O)COc4ccc(C)cc4)C(=O)N23)n1 | 14.31 (≈ 33.4 µM) | >100 | – | – | – | – | –
COC(=O)C1=C(C)CS[C@@H]2[C@H](NC(=O)CCc3ccc(OC)cc3)C(=O)N12 | – | 59.82 (≈ 153 µM) | 0.39 (≈ 0.999 µM) | 3.28 (≈ 8.4 µM) | – | – | –
CCCCOc1ccc(CCC(=O)N[C@@H]2C(=O)N3C(c4nc(C)no4)=C(C)CS[C@H]23)cc1 | 59.36 (≈ 130 µM) | >100 | – | – | – | – | –
C#CCOC(=O)C1=C(C)CS[C@@H]2[C@H](NC(=O)CCc3ccc(Cl)cc3)C(=O)N12 | 7.85 (≈ 18.7 µM) | >100 | 0.56 (≈ 1.34 µM) | – | – | – | –
CC1=CS[C@@H]2[C@H](NC(=O)COc3ccccc3)C(=O)N2[C@H]1CO | >100 | >100 | – | – | – | – | –
CC1=C(c2nc(C)no2)N2C(=O)[C@@H](NC(=O)COc3ccc(C(F)(F)F)cc3)[C@H]2SC1 | 5.26 (≈ 11.6 µM) | >100 | – | – | – | – | –
CC1=C(c2nc(C)no2)N2C(=O)[C@@H](NC(=O)COc3ccccc3)[C@H]2SC1 | – | >100 | – | 1.85 (≈ 4.79 µM) | 0.88 (≈ 2.28 µM) | – | –
COC(=O)C1=C(C)CS[C@@H]2[C@H](NC(=O)CCc3ccccc3)C(=O)N12 | – | >100 | – | 1.27 (≈ 3.52 µM) | 10.4 (≈ 28.9 µM) | – | –
CCC(C)OC(=O)C1=C(C)CS[C@@H]2[C@H](NC(=O)CCc3ccc(OC)cc3)C(=O)N12 (stereo not given in full) | – | >100 | – | 2.95 (≈ 6.82 µM) | 1.57 (≈ 3.63 µM) | – | –
CCCCOC(=O)C1=C(C)CS[C@@H]2[C@H](NC(=O)CCc3ccccc3)C(=O)N12 | – | >100 | – | <0.24 | 0.21 (≈ 0.522 µM) | – | –
CCCc1noc(C2=C(C)CS[C@@H]3[C@H](NC(=O)COc4ccc(Cl)cc4)C(=O)N23)n1 | – | >100 | – | 3.87 (≈ 8.62 µM) | 1.36 (≈ 3.03 µM) | – | –
CCCc1noc(C2=C(C)CS[C@@H]3[C@H](NC(=O)CCc4ccccc4Cl)C(=O)N23)n1 | – | >100 | – | 1.27 (≈ 2.84 µM) | 0.52 (≈ 1.16 µM) | – | –
CC1=C(c2nc(C)no2)N2C(=O)[C@@H](NC(=O)COc3ccc(Cl)cc3)[C@H]2SC1 | – | >100 | – | 1.72 (≈ 4.09 µM) | 1.2 (≈ 2.85 µM) | – | –
CC1=C(C(=O)OCc2ccccc2)N2C(=O)[C@@H](NC(=O)COc3ccc(Cl)cc3)[C@H]2SC1 | – | >100 | – | 8.07 (≈ 17.1 µM) | 0.87 (≈ 1.84 µM) | – | –
CCCOC(=O)C1=C(C)CS[C@@H]2[C@H](NC(=O)CCc3ccccc3)C(=O)N12 | – | 53.64 (≈ 138 µM) | – | 1.24 (≈ 3.19 µM) | 0.6 (≈ 1.54 µM) | – | –
CCCOC(=O)C1=C(C)CS[C@@H]2[C@H](NC(=O)COc3ccc(Cl)cc3)C(=O)N12 | – | >100 | – | 1.34 (≈ 3.15 µM) | 0.66 (≈ 1.55 µM) | – | –

Compound | MIC90 [1] [µg/mL] | MIC90 [2] [µg/mL] | MIC90 [3] [µg/mL] | MIC90 [4] [µg/mL] | MIC90 [5] [µg/mL] | MIC90 [6] [µg/mL] | MIC90 [7] [µg/mL]
CC1=C(C(=O)O)N2C(=O)[C@@H](NC(=O)[C@H](N)c3ccccc3)[C@H]2SC1 [CEPHALEXIN ANHYDROUS] | 61.35 (≈ 177 µM) | 33.99 (≈ 97.8 µM) | 97.93 (≈ 282 µM) | 100 (≈ 288 µM) | – | 70.42 (≈ 203 µM) | 33.99 (≈ 97.8 µM)
CCCOC[C@H]1C(C)=CS[C@@H]2[C@H](NC(=O)COc3ccccc3)C(=O)N21 | >100 | >100 | – | – | – | – | –
CCCc1noc(C2=C(C)CS[C@@H]3[C@H](NC(=O)CCc4ccc(OC)cc4)C(=O)N23)n1 | – | >100 | – | 0.67 (≈ 1.51 µM) | 0.37 (≈ 0.836 µM) | – | –
CCCOC(=O)C1=C(C)CS[C@@H]2[C@H](NC(=O)CCc3ccc(OC)cc3)C(=O)N12 | – | >100 | – | <0.2 | <0.2 | – | –
CC1=C(C(=O)O)N2C(=O)[C@@H](NC(=O)c3ccc(Cl)cc3)[C@H]2SC1 | – | >100 | – | >35.28 | >35.28 | – | –
COc1ccc(CCC(=O)N[C@@H]2C(=O)N3C(C(=O)O)=C(C)CS[C@H]23)cc1 | – | >100 | – | >37.64 | >37.64 | – | –
CC1=CS[C@@H]2[C@H](NC(=O)COc3ccccc3)C(=O)N2[C@H]1COS(=O)(=O)c1ccc(Br)cc1 | – | >83.24 | – | >55.34 | >55.34 | – | –
CC1=C(c2nc(C)no2)N2C(=O)[C@@H](NC(=O)COc3cccc(Cl)c3)[C@H]2SC1 | 2.59 (≈ 6.15 µM) | >100 | – | – | – | – | –
COC[C@H]1C(C)=CS[C@@H]2[C@H](NC(=O)COc3ccccc3)C(=O)N21 | – | >87.82 | – | >34.84 | >34.84 | – | –
CCCCOC(=O)C1=C(C)CS[C@@H]2[C@H](NC(=O)CCc3ccc(Cl)cc3)C(=O)N12 | – | >100 | – | 1.24 (≈ 2.84 µM) | 0.72 (≈ 1.65 µM) | – | –
COCC1=C(C)CS[C@@H]2[C@H](NC(=O)COc3ccccc3)C(=O)N12 | >100 | >96.74 | – | – | – | – | –
COC(=O)C1=C(C)CS[C@@H]2[C@H](NC(=O)[C@@H](c3ccccc3)N(C)C)C(=O)N12 | – | >100 | – | >38.95 | >38.95 | – | –
CCCCOC(=O)C1=C(C)CS[C@@H]2[C@H](NC(=O)COc3ccc(OC)cc3)C(=O)N12 | – | >100 | – | 1.12 (≈ 2.58 µM) | 0.71 (≈ 1.63 µM) | – | –
CCOC(=O)C1=C(C)CS[C@@H]2[C@H](NC(=O)CCc3ccc(OC)cc3)C(=O)N12 | – | 21.37 (≈ 52.8 µM) | – | 0.51 (≈ 1.26 µM) | 0.4 (≈ 0.989 µM) | – | –
C=CC1=C(C(=O)O)N2C(=O)[C@@H](NC(=O)/C(=N\O)c3csc(N)n3)[C@H]2SC1 | – | 4.11 (≈ 10.4 µM) | – | >100 | 77.84 (≈ 197 µM) | – | –
COc1ccc(CCC(=O)N[C@@H]2C(=O)N3C(C(=O)OC4CCCC4)=C(C)CS[C@H]23)cc1 | – | 44.33 (≈ 99.7 µM) | – | 0.96 (≈ 2.16 µM) | 0.84 (≈ 1.89 µM) | – | –
CCCc1noc(C2=C(C)CS[C@@H]3[C@H](NC(=O)c4ccc(Cl)cc4)C(=O)N23)n1 | – | >100 | – | 2.28 (≈ 5.44 µM) | 1.06 (≈ 2.53 µM) | – | –
CC1=C(c2nc(C)no2)N2C(=O)[C@@H](NC(=O)OCC(Cl)(Cl)Cl)[C@H]2SC1 | – | >100 | – | 0.92 (≈ 2.15 µM) | 0.46 (≈ 1.08 µM) | – | –
CC1=C(C(N)=O)N2C(=O)[C@@H](NC(=O)COc3ccccc3)[C@H]2SC1 | – | >100 | – | >100 | 59.68 (≈ 172 µM) | – | –
